Calb FLC: affects C. albicans growth with fluconazole. C. albicans CaCi-2 (fluconazole-resistant clinical isolate) + fluconazole, Alamar Blue growth, 48 h. growth inhibition, % (concentration not given with the values). 300,000 compounds, 0.57% hits;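 active = growth inhibition above about 58% in most replicates, limit read from the data, passing the limit was not always enough; inconclusive = exactly half the replicates above a set limit; inactive = most replicates below a set limit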;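 note: all wells also contain fluconazole at 8 µg/ml as a sub-toxic cotreatment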
ATG4B inhibitor: blocks human ATG4B protease cleavage of LC3 substrate | Q9Y4P1 | ATG4B cleavage of LC3-PLA2, NBD-HPC fluorescence, 1 h | inhibition, % at 8.33 µM | 340,000 compounds, 0.51% hits | AID 504462; in the data active = inhibition above about 40%
UCH37 inh: human UCH37 deubiquitinating enzyme inhibition. Q9Y5K5. purified proteasome/UCH37, Ub-AMC cleavage fluorescence. inhibition, % (concentration not given with the values). 330,000 compounds, 0.33% hits;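 active = mean inhibition over replicate wells above about 20%, limit read from the data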
Target sequence (Q9Y5K5 whole entry, looked up): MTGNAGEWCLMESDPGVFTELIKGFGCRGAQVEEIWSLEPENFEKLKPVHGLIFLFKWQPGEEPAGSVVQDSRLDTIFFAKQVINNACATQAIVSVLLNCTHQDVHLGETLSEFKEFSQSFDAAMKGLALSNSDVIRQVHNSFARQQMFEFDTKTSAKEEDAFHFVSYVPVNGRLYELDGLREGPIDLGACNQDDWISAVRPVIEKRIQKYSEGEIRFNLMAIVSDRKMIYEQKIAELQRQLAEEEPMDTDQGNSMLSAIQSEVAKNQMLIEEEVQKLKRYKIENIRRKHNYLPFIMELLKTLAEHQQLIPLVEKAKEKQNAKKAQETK
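Material: Human UCH37 enzyme supplied as purified proteasome complex | Schedule: 30 min preincubation with enzyme, 25 min cleavage at room temperature | Detection: AMC fluorescence 355/460 nm | Measure: % inhibition of Ub-AMC cleavage fluorescence | Controls: Wells without proteasome as full block, compound-free enzyme plus substrate as uninhibited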
NLRP3 yeast inh: blocks the NALP3 inflammasome reconstituted in yeast; 330,000 compounds, 0.39% hits; Yeast reconstituted NLRP3/ASC/caspase-1, beta-gal luminescence, 24 h; inhibition, % at 10 µM;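 active = inhibition of 50% or more; inactive = inhibition below 50%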
NALP1 inh: NALP1 inhibition. S. cerevisiae NALP1/ASC/caspase-1 growth, X-gal OD620, 72 h. inhibition, % at 10 µM. 280,000 compounds, 0.61% hits. AID 2071; in the data active = inhibition mostly above about 24%, no sharp cut-off; inactive = mostly below about 32%
ALR H2O2 inh: human ALR oxidase inhibition via reduced H2O2 | purified ALR, DTT oxidation, H2O2 HRP-luminol luminescence | P55789 | inhibition, % (test concentration not listed) | 290,000 compounds, 3.8% hits;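 active = mean replicate inhibition above about 79%, with every replicate also reaching it, limit read from the data; inconclusive = only one of the two criteria met; inactive = mean below limit and not every replicate reaching it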
Target sequence (P55789 whole entry, looked up): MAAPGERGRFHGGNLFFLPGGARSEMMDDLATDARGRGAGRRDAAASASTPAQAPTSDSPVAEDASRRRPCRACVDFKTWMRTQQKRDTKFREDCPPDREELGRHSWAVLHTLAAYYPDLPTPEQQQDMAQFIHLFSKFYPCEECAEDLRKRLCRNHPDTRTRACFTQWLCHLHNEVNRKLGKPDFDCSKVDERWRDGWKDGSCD
A number is an active result; . = inactive; ? = inconclusive; / = no result shown. In the library only some 4.8% were active in any assay of this set; here they are far more common.

SMILES | Calb FLC | ATG4B inhibitor | UCH37 inh | NLRP3 yeast inh | NALP1 inh | ALR H2O2 inh
COc1ccnc(Oc2cccc(C(F)(F)F)c2)c1C(=O)N/C=N/OCc1ccccc1F | 108.3 | . | . | . | . | .
COc1cc(/C=C2\SC(N3CCC(C)CC3)=NC2=O)ccc1O | . | . | . | . | . | 90
O=C(NNc1ccc([N+](=O)[O-])cc1)c1ccco1 | . | . | . | . | . | 98.6
CC(=NNC(=O)c1ccccc1F)c1cccc(NC(=O)c2ccc(C)cc2)c1 | / | / | . | / | / | /
COc1cc(C(=O)NN=Cc2sc(N3CCOCC3)nc2-c2ccccc2)cc(OC)c1OC | / | / | . | / | / | /
C=CCc1cccc(CNc2ccc(Br)cc2)c1O | ? | . | . | . | . | 98
Cc1ccc(NC2c3ncccc3C(=O)N2C2CCCCC2)cc1 (configuration not stated) | . | . | . | . | . | 96.0
S=c1[nH]nc(COc2ccccc2)n1N=Cc1ccco1 | / | / | . | / | / | /
CCN(CC)CC(=O)c1ccc(-c2ccccc2)cc1 | . | . | . | . | / | 99
CCOc1cc(CNn2cn[nH]c2=S)cc(Cl)c1OCc1ccccc1F | . | . | . | . | . | 90
Cc1occc1-c1nnc(SCC(=O)c2ccc3c(c2)OCCO3)n1CC1CCCO1 (configuration not stated) | . | . | . | . | / | .
O=C(NC(=S)Nc1ccccc1[N+](=O)[O-])c1ccco1 | . | . | . | . | . | 94.9
C/C(C=NNC(=O)c1cc(C)oc1C)=C/c1ccccc1 | / | / | . | / | / | /
Cc1ccc(NC(NC(=O)c2ccccn2)C(Cl)(Cl)Cl)cc1 (configuration not stated) | . | . | . | . | . | 99
S=C(NCCN1CCOCC1)N/N=C/c1cccs1 | . | . | / | . | . | .
CCN(CC)c1ccc(NC(=S)NCC2CCCO2)cc1 (configuration not stated) | . | . | . | . | . | 100
CC(C(=O)NC1CCCC1)N(C(=O)c1snc(C(N)=O)c1N)c1ccc2c(c1)OCCO2 (configuration not stated) | . | . | . | . | . | 96
CCOc1ccc(S(=O)(=O)Nc2cccc(N(C)S(C)(=O)=O)c2)cc1 | . | . | . | . | 42 | .
Cc1cccc(N2CCN(C(=O)c3ccccn3)CC2C)c1 (configuration not stated) | . | . | . | . | . | .
COC(=O)Nc1ccc(SCC(=O)c2ccc(Cl)cc2)cc1 | . | . | . | . | . | /
O=C(NNC(=S)Nc1ccccc1)c1ccc2ncccc2c1 | . | . | . | . | . | 78.3
COc1ccc(C=NNC(=O)c2cccc(NC(=O)c3ccc(F)cc3)c2)c(C(=O)O)c1OC | / | / | . | / | / | /
Cc1cc(C)c(S(=O)(=O)Nc2ccc(O)c(Sc3ncn[nH]3)c2)cc1C | . | . | . | . | . | .
CC(=O)Nc1cccc(C(C)=NNC(=O)c2ccc(Cl)cc2Cl)c1 | / | / | . | / | / | /
CCc1ccc(N=C2NC(=O)/C(=C/c3cc(Br)c(OCC(=O)O)c(OC)c3)S2)cc1 | . | . | / | . | . | 97.7
SMILES | Calb FLC | ATG4B inhibitor | UCH37 inh | NLRP3 yeast inh | NALP1 inh | ALR H2O2 inh
CC(=NO)C1(C)N(O)C(C)(C)C(c2ccc(Br)cc2)=[N+]1[O-] (configuration not stated) | / | / | . | / | / | /
CCOC(=O)c1c(C)[nH]c(C(=O)OCC(=O)Nc2ccc(OCC)cc2)c1C | . | . | . | . | . | .
C/C(C=NNC(=O)NC1CCCCC1)=C\c1ccccc1 | / | / | . | / | / | /
Cc1occc1C(=O)N/N=C/C=C/c1ccc(N(C)C)cc1 | . | . | / | . | . | 99
CC(C)c1cc(C(=O)NN=C/C=C/c2ccccc2)n[nH]1 | / | / | . | / | / | /
NC(=O)COC(=O)CSc1ccc2ccccc2c1 | . | . | . | . | . | 99
COc1cccc(C(=O)ON=Cc2ccc(Sc3ccc(C)cc3)nc2)c1 | / | / | . | / | / | /
CC(=O)Nc1ccc(SCC(=O)Nc2ccccc2-c2ccccc2)cc1 | . | . | . | . | . | 98.4
COCCn1c(=O)[nH]c2cc(C(=O)N3CCN(c4ccc(OC)cc4)CC3)ccc2c1=O | . | . | . | . | . | 96
Cc1cc(NC(=O)c2ccc(S(=O)(=O)Nc3ccccc3)cc2)no1 | . | . | . | . | . | 98.3
Cc1cc(C)c2c(c1)C(=NNc1ccc(S(N)(=O)=O)cc1[N+](=O)[O-])CCC2 | / | / | . | / | / | /
C/C(=N\NC(=O)CSc1nnc(C)s1)c1ccc(O)cc1 | . | . | / | . | . | 99
C=C(C)C1CC=C(C)C(=NNc2ccccc2[N+](=O)[O-])C1 (configuration not stated) | / | / | . | / | / | /
Cc1cc2cc(CNS(=O)(=O)c3ccccc3)ccc2n1C | . | . | . | . | . | 96
Fc1ccc(COc2ccc(Br)cc2CNCc2ccncc2)cc1 | . | . | . | . | . | .
O=C(NN=Cc1ccccc1)c1ccc(-c2ccccc2)cc1 | / | / | . | / | / | /
O=[N+]([O-])c1ccc(NC(=S)NC(=NCS(=O)(=O)c2ccccc2)c2ccccc2)cc1 | / | / | . | / | / | /
COc1ccc(/C=C/C(=O)NCC(=O)NN=C(C)c2ccco2)cc1 | / | / | . | / | / | /
COc1ccccc1-c1nnc(SCC(=O)Nc2ccc(S(N)(=O)=O)cc2)n1N | . | . | . | . | / | .
O=C(CNC(=O)c1ccccc1Br)NN=Cc1cc(Br)ccc1O | / | / | . | / | / | /
COc1ccc(NC(=O)CC2SC(=Nc3nccs3)N(C)C2=O)cc1 (configuration not stated) | / | / | . | / | / | /
Cc1cc(OCC(=O)NNC(=S)NC(=O)c2cccs2)ccc1Cl | 103.8 | . | . | . | . | .
O=c1[nH]c2ccc(NC(=S)Nc3ccc(Cl)cc3)cc2[nH]1 | . | . | . | . | . | .
Cc1nc2ccc(Br)cn2c1C(=O)NN=Cc1ccc(C(C)C)cc1 | / | / | . | / | / | /
CN1CCN(CCC(=O)NN=Cc2cc3c(cc2[N+](=O)[O-])OCO3)CC1 | / | / | . | / | / | /
SMILES | Calb FLC | ATG4B inhibitor | UCH37 inh | NLRP3 yeast inh | NALP1 inh | ALR H2O2 inh
CCCCSCCCNC(=O)Nc1cccc(OC)c1 | . | . | . | . | 40 | .
CC(C)c1ccc(CNc2ccc3c(c2)ncn3C)cc1 | . | . | . | . | . | 78
CCOC(=O)c1c(CC(C)C)csc1N=CC1C(=O)CC(C)(C)CC1=O | / | / | . | / | / | /
O=C(NN=Cc1ccc(O)c(O)c1)NN=Cc1ccc(O)c(O)c1 | / | / | . | / | / | /
CCc1ccc(NCc2ccc(OC)c(Cn3ccnc3)c2)cc1 | . | . | . | . | . | 81
COc1ccc(/C=N/NC(=O)c2nn(C)cc2Br)cc1CSCc1ccco1 | . | . | / | . | . | 98
Cc1cc(C)n(-c2nc(NCCCN(C)C)c3c4c(sc3n2)CCCC4)n1 | . | . | . | . | . | .
COc1c(/C=C2\SC(=Nc3ccccc3Cl)NC2=O)cccc1[N+](=O)[O-] | . | . | . | . | . | .
Clc1ccccc1CON=C1CCCc2nonc21 | / | / | . | / | / | /
c1ccc(CC2CCN(c3ncnc4sccc34)CC2)cc1 | 97 | . | . | / | . | /
O=C(CSC1=Nc2ccccc2C2CC=NN12)Nc1ccc2c(c1)OCO2 (configuration not stated) | / | . | . | / | . | /
Cc1ccccc1C(=O)Nc1cccc(-c2cn3ccccc3n2)c1 | . | . | . | . | . | .
COc1cc(OC)c2ccc(=O)oc2c1C(CCN1CCCC1)c1ccc(N(C)C)cc1 (configuration not stated) | . | . | . | . | . | 98.3

Screening data: PubChem, several laboratories
